Molecules are shown by their SMILES.

Usually inhibition stands for the drop in the measured response relative to a control, in per cent.

Experiment [1] is described as follows: Antioxidant activity assessed as ABTS radical scavenging activity after 2 mins. The class given is functional. The essentials: (§1)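 ABTS radical cation made from 7 mM ABTS in deionized water plus potassium persulphate (2.45 mM), kept dark at room temperature 12–16 h, then diluted with ethanol to A734 0.700 ± 0.020. 1 ml of this added to 10 µl compound; absorbance at 734 nm read at 30 °C at 1–6 min after mixing. Triplicate determinations.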

A short description of experiment [2]: Antioxidant activity assessed as ABTS radical scavenging activity after 6 mins. The class given is functional. The gist of the method:
as §1

The nature of experiment [3]: Antioxidant activity assessed as ABTS radical scavenging activity after 1 min. Type of experiment: functional. The essentials:
as §1

The species entered for experiment [4] is Mus musculus. Nature of the experiment: Antioxidant activity in Swiss albino mouse assessed as reduced glutathione level measured per mg of tissue after 7 days. Type of experiment: functional. The gist of the method:
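Male Swiss albino mice (24 ± 2 g) given compound orally in 0.1 ml double-distilled water daily for 7 days; controls got water. Perfused liver homogenized 10% w/v in tris-KCl pH 7.4, precipitated with 25% TCA, centrifuged. 0.1 ml supernatant mixed with 2 ml 0.6 mM DTNB and 0.9 ml […] pH 8.0; absorbance at 412 nm for GSH.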

The species named for experiment [5] is Mus musculus. Nature of the experiment: Antioxidant activity in Swiss albino mouse assessed as lipid peroxidation level measured per mg of tissue after 7 days. Type of experiment: functional, organism-based. The essentials:
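Male random-bred Swiss albino mice (24 ± 2 g) dosed orally once daily for 7 days with compound in 0.1 ml double-distilled water; controls water only. Liver perfused with cold 0.9% NaCl, homogenized 10% w/v in tris-KCl pH 7.4. TBARS: sample with tris-KCl, 30% TCA, 52 mM TBA, 25 min at 80 °C, centrifuged; supernatant read at 531.8 nm, expressed as malondialdehyde per mg protein.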

Experiment [6] has as its system Radical scavenging activity. Kind of experiment: Antioxidant activity assessed as DPPH radical scavenging activity at 1 mg/ml. Type of experiment: functional. The essentials: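 Compound stock 1 mg/ml in methanol; 50 µl added to 5 ml 0.004% methanolic DPPH. Incubated 30 min in dark at room temperature, absorbance at 517 nm against blank. Percent inhibition calculated by formula; triplicate.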
(The DPPH test is a chemical assay of radical scavenging.)

Experiment [7] can be described thus: Antioxidant activity assessed as ABTS radical scavenging activity after 4 mins. The class given is functional. The essentials: as §1

`Cc1ccc2[nH]c(=O)c3c(c2c1)Nc1ccc(Br)cc1S3`: the deltaA in experiment [1] amounted to 0.406; in experiment [2] it was 0.406; in experiment [3], 0.412; in experiment [7], 0.406. Moreover, the Activity in the experiment listed under Mus musculus [4] was determined as 5 nmol; in the experiment filed under Mus musculus [5] it was 6.42 nmol. For the same molecule, in experiment [6], the inhibition worked out at 13.7%.
As to `COc1cccc2c3c(c(=O)[nH]c12)Sc1cc(Br)ccc1N3`, the deltaA was determined as 0.098 in experiment [1], 0.095 in experiment [2], 0.141 in experiment [3] and 0.098 in experiment [7]. In addition, the values for the Activity in the experiment filed under Mus musculus [4] and in the experiment filed under Mus musculus [5] were 5.01 nmol and 6.51 nmol, respectively. In addition, the inhibition in experiment [6] stood at 53.8%.
As to `Cc1cccc2c1Nc1c(c(=O)[nH]c3c(C)cccc13)S2`, the deltaA in experiment [1] amounted to 0.61; in experiment [2], 0.61; in experiment [3] it was 0.62; in experiment [7], 0.61. Besides, the Activity in the experiment filed under Mus musculus [4] was 4.51 nmol; in the experiment filed under Mus musculus [5], 6.72 nmol. Also, the inhibition in experiment [6] amounted to 2.71%.
For the molecule `Cc1ccc2[nH]c(=O)c3c(c2c1)Nc1c(cccc1C(F)(F)F)S3`, the deltaA in experiment [1] was found to be 0.318; in experiment [2], 0.318; in experiment [3] it was 0.328; in experiment [7], 0.318. For the same molecule, the figures for the Activity in the experiment filed under Mus musculus [4] and in the experiment filed under Mus musculus [5] were 4.9 nmol and 6.53 nmol, respectively. The inhibition in experiment [6] stood at 22.4%.
On to `Cc1ccc2[nH]c(=O)c3c(c2c1)Nc1c(C)cccc1S3`, for which the deltaA came out at 0.52 in experiment [1], 0.52 in experiment [2], 0.56 in experiment [3] and 0.52 in experiment [7]. In addition, the Activity is 4.5 nmol in the experiment listed under Mus musculus [4] and 6.69 nmol in the experiment listed under Mus musculus [5]. The inhibition in experiment [6] is 8.33%.
Take `COc1cccc2c1Nc1c(c(=O)[nH]c3c(OC)cccc13)S2`: the deltaA in experiment [1] was 0.052; in experiment [2], 0.052; in experiment [3] it was 0.055; in experiment [7] it was 0.052. The Activity in the experiment filed under Mus musculus [4] is 4.8 nmol; in the experiment listed under Mus musculus [5], 6.81 nmol. For the same molecule, the inhibition in experiment [6] worked out at 54.3%.

For the origin of these results see ChEMBL document CHEMBL1250484, “Synthesis and antioxidant activity of quinolinobenzothiazinones” (2010).
